Published values of several laboratories.
Protocols differ between the studies behind these lines.
PIK3CA I800L: Phosphatidylinositol 4,5-bisphosphate 3-kinase catalytic subunit alpha isoform (PIK3CA, Homo sapiens, UniProt P42336, I800L)
PIK3CA: Phosphatidylinositol 4,5-bisphosphate 3-kinase catalytic subunit alpha isoform (PIK3CA, Homo sapiens, UniProt P42336)
PIK3CA E542K: Phosphatidylinositol 4,5-bisphosphate 3-kinase catalytic subunit alpha isoform (PIK3CA, Homo sapiens, UniProt P42336, E542K)
PIK3CA H1047L: Phosphatidylinositol 4,5-bisphosphate 3-kinase catalytic subunit alpha isoform (PIK3CA, Homo sapiens, UniProt P42336, H1047L)
PIK3CA H1047Y: Phosphatidylinositol 4,5-bisphosphate 3-kinase catalytic subunit alpha isoform (PIK3CA, Homo sapiens, UniProt P42336, H1047Y)
PIK3CA M1043I: Phosphatidylinositol 4,5-bisphosphate 3-kinase catalytic subunit alpha isoform (PIK3CA, Homo sapiens, UniProt P42336, M1043I)

SMILES | target | observed | mode | method | tested at | endpoint | result
O=C(Nc1cccnn1)N1CC(C/C=C/c2cncc(Oc3ccc(C(F)(F)F)cn3)n2)C1 | PIK3CA I800L | cell-free assay |  | competition with immobilised ligand | 1 µM | remaining binding | 91%
CCCCNc1ncc2c(-c3ccc(F)cc3)nn(C[C@H]3CC[C@H](N)CC3)c2n1 | PIK3CA | target engagement in cells | inhibitor | chemoproteomics | 20 mM | inhibition | 70.8%
Cc1ccc(C(=O)NCc2ccsc2)cc1C#Cc1cn(C(C)C)c2ncnc(N)c12 | Phosphatidylinositol 4,5-bisphosphate 3-kinase catalytic subunit alpha isoform, with p85 (PIK3CA, Homo sapiens, UniProt P42336, E542K) | enzyme activity | inhibitor |  | 1 µM | activity vs control | 100%
C=CC(=O)N(C)CCCCC(=O)N1CCN(c2nc(-c3cnc(N)nc3C(F)F)nc(N3CCOCC3)n2)CC1 | PIK3CA | ligand displacement |  | TR-FRET |  | kinact | 0.000127 s⁻¹
O=c1nc(-c2ccccn2)sc2ccccc12 | PIK3CA E542K | cell-free assay |  | competition with immobilised ligand | 1 µM | remaining binding | 89%
CC(C)=CC(=O)CCCC(=O)N1CCN(c2nc(-c3cnc(N)nc3C(F)F)nc(N3CCOCC3)n2)CC1 | PIK3CA | cell-free assay |  | TR-FRET |  | kinact | 2.6e-05 s⁻¹
O=C(NC[C@@H]1[C@H]2CN(C(=O)OCc3cc(C(F)(F)F)cc(C(F)(F)F)c3)C[C@@H]12)c1ccc2[nH]nnc2c1 | PIK3CA E542K | cell-free assay |  | competition with immobilised ligand | 1 µM | remaining binding | 75%
Cc1ccc(C(=O)Nc2ccc(CN3CCN(C)CC3)c(C(F)(F)F)c2)cc1C#Cc1cnc2cccnn12 | PIK3CA E542K | enzyme activity | inhibitor |  | 23.5 nM | remaining activity | 96%
Cn1nc(C(F)(F)F)cc1-c1cnc(N2CCc3cc(S(=O)(=O)Nc4c(F)cc(Cl)cc4F)cc(N4CCCC4=O)c32)nc1 | PIK3CA H1047L | cell-free assay |  | competition with immobilised ligand | 1 µM | remaining binding | 94%
c1ccc(CNc2nc(N3CCOc4ccccc43)nc3c2CCCC3)cc1 | PIK3CA | target engagement in cells | inhibitor | chemoproteomics | 20 mM | inhibition | 28.5%
C=CC(=O)NCCCCC(=O)N1CCN(c2nc(-c3cnc(N)nc3C(F)F)nc(N3CCOCC3)n2)CC1 | PIK3CA | cell-free assay |  | TR-FRET |  | kinact/KI | 16400 M⁻¹ s⁻¹
c1cnn2ncc(-c3ccnc(N4CCC45COC5)n3)c2c1 | PIK3CA H1047Y | binding |  |  | 1 µM | remaining binding | 83%
C/C=C/C(=O)CCCCCC(=O)N1CCN(c2nc(-c3cnc(N)nc3C(F)F)nc(N3CCOCC3)n2)CC1 | PIK3CA | cell-free assay |  | TR-FRET |  | kinact | 0.0153 s⁻¹
CS(=O)(=O)Nc1cc(-c2ccc3ncnc(Nc4ccc(F)c(Cl)c4)c3c2)cnc1Cl | PIK3CA | enzyme activity | inhibitor | FRET | 10 µM | inhibition | 90 to 100%
Cc1c[nH]c2nccc(Oc3c(F)cc(Nc4cc(Cl)nc(N)n4)cc3F)c12 | PIK3CA H1047Y | cell-free assay |  | competition with immobilised ligand | 0.1 µM | remaining binding | 83%
F[C@@H]1CCN(c2nccc(-c3cnn4ncccc34)n2)C1 | PIK3CA M1043I | binding |  |  | 1 µM | remaining binding | 100%
CC(=O)Oc1ccc(-c2coc3c4c(c(CC=C(C)C)c(OC(C)=O)c3c2=O)OC(C)(C)C=C4)cc1OC(C)=O | Phosphatidylinositol 4,5-bisphosphate 3-kinase catalytic subunit alpha isoform (PIK3CA, Homo sapiens, UniProt P42336, E545K) | enzyme activity | inhibitor | ADP detection | 10 µM | remaining activity | 37.6%
N[C@@H]1CCN(c2nccc(-c3cnn4ncccc34)n2)C1 | PIK3CA M1043I | binding |  |  | 1 µM | remaining binding | 100%
C=CC(=O)N1CCC(C(=O)N(C)CCCC(=O)N2CCN(c3nc(-c4cnc(N)nc4C(F)F)nc(N4CCOCC4)n3)CC2)CC1 | PIK3CA | cell-free assay |  | TR-FRET |  | kinact/KI | 33600 M⁻¹ s⁻¹
C[C@@H]1CCN(c2nccc(-c3cnn4ncccc34)n2)C1 | PIK3CA H1047L | binding |  |  | 1 µM | remaining binding | 75%
CC(C)CCn1c(SCC(=O)Nc2ccccc2C(F)(F)F)nc2nccnc2c1=O | PIK3CA | enzyme activity | inhibitor |  | 10 µM | inhibition | < 20%
CCS(=O)(=O)c1cc2cc(C[C@@](O)(CC(C)(C)c3ccc(F)cc3C(N)=O)C(F)(F)F)[nH]c2cn1 | PIK3CA H1047L | cell-free assay |  | competition with immobilised ligand | 1 µM | remaining binding | 97%
CN(C)c1nccc(-c2cnn3ncccc23)n1 | PIK3CA I800L | binding |  |  | 1 µM | remaining binding | 96%
Cc1cc(NC(=O)c2cccc(S(F)(F)(F)(F)F)c2)cc(-n2ccn3nc(-c4cccnc4)cc23)c1 | PIK3CA M1043I | cell-free assay |  | competition with immobilised ligand | 1 µM | remaining binding | 30.3%
COc1ccnn2ncc(-c3ccnc(N(C)C)n3)c12 | PIK3CA | binding |  |  | 1 µM | remaining binding | 100%
Nc1ncnc2occ(-c3ccc(NC(=O)Nc4cc(C(F)(F)F)ccc4F)cc3)c12 | Phosphatidylinositol 4,5-bisphosphate 3-kinase catalytic subunit alpha isoform (PIK3CA, Homo sapiens, UniProt P42336, Q546K) | cell-free assay | inhibitor |  | 20 µM | remaining signal | 72%
